Experimental data from different studies.
Target: Serine/threonine-protein kinase pim-1 (PIM1, Homo sapiens, UniProt P11309)

CNC(=O)[C@@H]1CC[C@@H](n2c(-c3ccc4cnccc4c3)nc3ccc(C(=O)NCc4cccc(C(N)=O)c4)cc32)C1  remaining binding (binding; competition with immobilised ligand; 1 µM): 100%
CC(C)(C)c1ccc(-c2nc(CBr)nn2-c2cccc(O)c2)cc1  remaining binding (cell-free assay; competition with immobilised ligand; 10 µM): 90%
COc1ncc2cc3ccccc3nc2c1C#N  remaining binding (cell-free assay; competition with immobilised ligand; 5 µM): 87%
C[C@@H]1CCN(c2nccc(-c3cnn4ncccc34)n2)C1  remaining binding (binding; 1 µM): 84%
Cn1nc(C(=O)NCc2ccc(C(=O)O)cc2)cc1-c1ccc2[nH]ccc2c1  remaining binding (cell-free assay; competition with immobilised ligand; 0.1 µM): 91%
CN(C)c1nccc(-c2cnc3ncccn23)n1  remaining binding (binding; 1 µM): 82%
CCN1CCN(Cc2ccc(C(=O)Nc3ccc(C)c(Oc4ccc5c(c4)CC(=O)N5)c3)cc2C(F)(F)F)CC1  remaining binding (binding; competition with immobilised ligand; 1 µM): 100%
Cc1cc(C)c(-n2ccn3nc(-c4cccnc4)cc23)cc1NC(=O)c1cc(C#N)cc(S(F)(F)(F)(F)F)c1  remaining binding (cell-free assay; competition with immobilised ligand; 0.1 µM): 92%
O=C(NCCCN1CCOCC1)c1ccc(Nc2nccc(-c3cc4ccccc4s3)n2)cc1  remaining binding (binding; competition with immobilised ligand; 1 µM): 85%
CN(C)c1nccc(-c2cnn3ncccc23)n1  remaining binding (binding; 1 µM): 81%
FC(F)(F)c1ccc2c(c1)nc(-c1cccnc1)n2C1CC1  remaining binding (cell-free assay; competition with immobilised ligand; 1 µM): 94%
N[C@H]1CCN(c2nccc(-c3cnn4ncccc34)n2)C1  remaining binding (binding; 1 µM): 99%
C[C@H](c1ccc(F)cc1)N(Cc1cccc(C(=O)O)c1)C(=O)c1cnc2ccccc2c1  remaining binding (cell-free assay; competition with immobilised ligand; 1 µM): 100%
O=C(c1ccc(Nc2ncc(Cl)c(-c3ccc(Cl)s3)n2)cc1)N1CCC(N2CCCC2)CC1  remaining binding (binding; competition with immobilised ligand; 1 µM): 87%
C=CC(=O)N1CCC(C(=O)NCC(=O)N2CCN(c3nc(-c4cnc(N)nc4C(F)F)nc(N4CCOCC4)n3)CC2)CC1  remaining binding (binding; competition with immobilised ligand; 1 µM): 95%
CCCCN(CCCC)C(=O)CN1C[C@H](c2cc(OC)c3c(c2)OCO3)[C@@H](C(=O)O)[C@@H]1CC(C)(C)CCC  remaining binding (cell-free assay; competition with immobilised ligand; 1 µM): 100%
FC(F)(F)Oc1cccc(-c2cnc3ccc(-c4ccncc4)nn23)c1  remaining binding (cell-free assay; competition with immobilised ligand; 5 µM): 23%
